# ARNT-TACC3 inh: disruptors of ARNT/TACC3 protein interaction, primary screen, biochemical, AlphaScreen, single concentration; Transforming acidic coiled-coil-containing protein 3 (Homo sapiens), Q9Y6A5; AlphaScreen His-ARNT PAS-B/GST-TACC3 binding, luminescence; TACC3 fragment carries E629A point mutation; inhibition, % at 9.99 µM; hit rate 0.66% among 390,000; AID 623870, 2012;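 active = mean inhibition of replicates at least 50% and at least half of replicates each reaching 50%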;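 note: 0% = complete ARNT plus TACC3 wells and 100% = ARNT alone without TACC3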
# AI-2 QS mod: Vibrio harveyi AI-2 quorum sensing modulators, primary screen, JMH597 strain, luminescence/OD600 ratio; Vibrio harveyi JMH597 AI-2 luminescence/OD600 ratio, 9 h; stronger effect = lower value; strain lacks LuxN and CqsS sensors; 0 = neutral-control median; activity change, % at 7.5 µM; hit rate 0.4% among 300,000; in the data active = activity change below about -75%, passing the limit was not always enough;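 note: luminescence divided by OD600 gain over 9 h not by final OD600 alone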
# HIF activator: HIF pathway transcriptional activators, primary screen, cell-based, U2OS HRE-luciferase, luminescence | AID 1910, 2009 | U2OS HRE-luciferase reporter; normalized: DMSO 0%, desferrioxamine 100% | hit rate 0.32% among 300,000 | activation, % at 7.5 µM (by protocol);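 active = mean activation of at least 10% of the iron chelator positive control signal, with at least half of replicates also reaching 10%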
# T cruzi repl: inhibitors of intracellular T. cruzi growth, primary screen, luminescence, NIH3T3 host cells; T. cruzi beta-gal in NIH3T3, 90 h; inhibition, % (test concentration not listed); hit rate 1.4% among 300,000; AID 1885, 2009;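 active = mean inhibition across valid replicates above about 55%, limit read from the data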;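 note: signal also drops with host cell toxicity which is not excluded here; 0% = plate median of DMSO wells and 100% = zero luminescence signal; higher percent means less beta-gal luminescence so fewer parasites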
#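 System: Mouse NIH/3T3 fibroblasts infected with β-gal-expressing T. cruzi Tulahuen C4 | Quantity: NIH/3T3 cells, 5,000 per well | Reagent: 5000 reporter trypomastigotes per well | Dosing: Compound pinned at 50 nL/well, DMSO | Schedule: 3 h host attachment, then at least 90 h co-culture | Detection: GalScreen luminescence, 60 min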
# AlphaScreen ctr: AlphaScreen signal interference compounds, dose response, artefact control for ARNT-TACC3 interaction inhibitor project, biochemical, luminescence, cherry-pick; shares compounds with ARNT-TACC3 inh; His-ARNT PASB-GST AlphaScreen artifact counter-screen; AC50, µM (doses to about 68 µM), for the others: at the highest dose activity change, negative = signal decrease; hit rate 50% among 1,200; AID 651705, 2012;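 active = every separate test run was called active for a drop in luminescence, with AC50 within twice the top valid dose, actives reach about 71 µM in these data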
# Numbers without * were called inactive; ? = inconclusive; nt = not tested or not shown; + = active, no number; [ ] = another dose, or the depositor's remark. This is a sample that favours compounds with a hit; in the whole collection about 2% have one here.
SMILES,ARNT-TACC3 inh,AI-2 QS mod,HIF activator,T cruzi repl,AlphaScreen ctr
O=C(NCCCn1ccnc1)c1ccc2nccnc2c1,58*,11,-12,-11,-8%
O=C(c1cc([N+](=O)[O-])ccc1Cl)N1CCN(Cc2ccc3c(c2)OCO3)CC1,3,6,0,-3,nt
O=C(NC[C@H]1[C@@H](c2ccccc2)[C@@H](CO)N1Cc1ccccn1)C1CCC1,56*,nt,nt,nt,70µM*
O=C(C[C@H]1C[C@H]2c3cc(NC(=O)CC4CC4)ccc3O[C@H]2[C@H](CO)O1)NCCc1ccccc1,-14,nt,nt,nt,nt
COc1ccc(/C=N/Nc2nncn2N)cc1Br,55*,49,-19,7,-19%
O=C(N[C@@H]1CC[C@H](CCn2cc(-c3ccccn3)nn2)O[C@H]1CO)c1cccnc1,84*,nt,nt,nt,44µM*
Fc1ccccc1-c1ccc(/C=N/Nc2nc3ccccc3[nH]2)o1,7,32,2,29,nt
O=C(CCc1nc2sc3c(c2c(=O)[nH]1)CCCC3)NCCOc1ccccc1,-1,28,0,3,nt
COc1cccc(CC(=O)Nc2ccc(S(=O)(=O)Nc3nccs3)cc2)c1,23,nt,nt,nt,nt
CCCCN(CC)c1nc(N)c2c(N)nc(OCC)cc2c1C#N,10*,22,0,38,-11%
CN(C)C(=O)c1ccc(-c2ccc3c(c2)[C@@H]2[C@@H](CCN2S(=O)(=O)c2cn(C)cn2)[C@@H](CO)N3)cc1,3,nt,nt,nt,nt
CCOc1cc(C(=O)NC2CC(C)(C)NC(C)(C)C2)cc(OCC)c1OCC,53*,nt,1,-17,-2%
CN(C)c1ccc2c(c1)[C@@H]1C[C@@H](CC(=O)N3CCOCC3)O[C@@H](CO)[C@@H]1O2,70*,nt,nt,nt,-8%[38 µM]
COc1ccc2nc(-c3ccccn3)[nH]c2c1,40*,5,0,-6,-7%
CO[C@H]1CN(C)C(=O)c2cc(NC(=O)Nc3ccc(Cl)c(Cl)c3)ccc2OC[C@H](C)NC[C@H]1C,-18,nt,nt,nt,nt
COCC(=O)Nc1ccc2c(c1)C(=O)N(C)C[C@@H](OC)[C@@H](C)CN(C(=O)c1ccncc1)[C@@H](C)CO2,-8,nt,nt,nt,nt
COc1cc(C2C(C#N)=C(N)Oc3n[nH]c(C)c32)ccc1OC(=O)c1ccccc1 (stereo not given),60*,16,0,-9,-26%
O=C(N[C@H]1CC[C@H](CCn2cc(-c3ccccn3)nn2)O[C@H]1CO)c1ccncc1,66*,nt,nt,nt,39µM*
O=C(C[C@@H]1CC[C@@H](NS(=O)(=O)c2ccc(F)cc2)[C@@H](CO)O1)N1CCc2ccccc2C1,-4,nt,nt,nt,nt
OC(COc1ccc(OCC(O)CN2CCCCCC2)cc1)CN1CCCCCC1 (stereo not given),-13,14,0,8,nt
O=S1(=O)N=C(N(CCO)/N=C/C=C/c2ccccc2)c2ccccc21,55*,11,0,-11,39µM*
C[C@@H]1CCCCO[C@@H](CN(C)S(=O)(=O)c2cccs2)[C@@H](C)CN([C@@H](C)CO)C(=O)c2cc(NC(=O)Cc3ccccc3)ccc2O1,4,nt,nt,nt,nt
Cc1ccc(S(=O)(=O)Nc2ccc3c(c2)C(=O)N([C@H](C)CO)C[C@@H](C)[C@@H](CN(C)C(=O)CCC(F)(F)F)OCCCC[C@H](C)O3)cc1,-2,nt,nt,nt,nt
Cc1nc2c(C(=O)NCc3ccc4c(c3)OCO4)cnn2c(C)c1Cc1ccc(F)cc1Cl,-12,-2,0,34,nt
CC(C)NC(=O)Nc1cccc2c1O[C@H](CN(C)C(=O)NC1CCCCC1)[C@H](C)CN([C@@H](C)CO)C2=O,6,nt,nt,nt,nt
SMILES,ARNT-TACC3 inh,AI-2 QS mod,HIF activator,T cruzi repl,AlphaScreen ctr
Oc1cccc(Nc2nc(NCC3CCCO3)c3ccccc3n2)c1 (stereo not given),44,-20,0,52,nt
N#Cc1ccc(CC(=O)c2ccccc2)[nH]c1=O,+,nt,nt,nt,-12%
COc1ccc(S(=O)(=O)N(C)C[C@@H]2Oc3ccc(NC(=O)C4CCCCC4)cc3CC(=O)N([C@@H](C)CO)C[C@H]2C)cc1,15,nt,nt,nt,nt
C/C(=N\NC(=O)C(C)Oc1ccc([N+](=O)[O-])cc1)c1ccccn1 (stereo not given),54*,32,5,?,34µM*
O=C(c1ccccn1)N1CC[C@@H]2[C@H]1c1cc(Br)ccc1N[C@@H]2CO,69*,nt,nt,nt,53µM*
COc1ccc(OC(C)C(=O)Nc2ccc([N+](=O)[O-])cc2)cc1 (stereo not given),2,4,0,-6,nt
N#Cc1cccc(-c2ccc3c(c2)[C@H]2[C@H](CCN2Cc2cncnc2)[C@@H](CO)N3)c1,0,nt,nt,nt,nt
CC(c1nnnn1C1CCCCC1)N(Cc1ccccc1)Cc1cccnc1 (stereo not given),-4,32,0,38,nt
NS(=O)(=O)c1ccc(CCNC(=O)c2ccc(=O)[nH]c2)cc1,-5,-6,0,9,nt
CCOC(=O)COc1cc([N+](=O)[O-])cc2cccnc12,-6,29,0,-16,nt
COc1ccc(C#Cc2ccc3c(c2)[C@H]2[C@H](CCN2C(=O)c2ccccc2F)[C@H](CO)N3)cc1,17,nt,nt,nt,nt
O=C(Nc1nc(-c2ccccn2)cs1)C1COc2ccccc2O1 (stereo not given),71*,nt,nt,nt,29µM*
Cc1cc(C(=O)COC(=O)C2=COCCO2)c(C)n1-c1ccc2c(c1)OCO2,5,15,4,-13,nt
CCCN(C)C[C@@H]1Oc2cc(C#Cc3cccc(F)c3)ccc2S(=O)(=O)N([C@@H](C)CO)C[C@@H]1C,3,nt,nt,nt,nt
O=C(Nc1nnc(-c2ccccc2)s1)c1cc(-c2ccccc2)on1,nt,nt,nt,nt,-7%[38 µM]
O=C(CN1C(=O)C2CCCCC2C1=O)Nc1nc(-c2ccccn2)cs1 (stereo not given),75*,27,0,10,52µM*
O=C(NCCN1CCOCC1)c1cc(-c2ccccc2)on1,-2,-5,6,-4,2%[38 µM]
COc1cccc(CNC(=O)COC(=O)c2ccc(C(=O)c3ccccc3)cc2)c1,55*,nt,nt,nt,-8%
Cc1cc([N+](=O)[O-])cc(/C=N/n2c(C)nc3ccccc3c2=O)c1O,36,25,1,4,nt
COc1ccc(CNc2ncc(-c3ccccc3)n2C)cc1,13,22,1,2,nt
O=C(Nc1nc(-c2ccccn2)cs1)c1cc(Cl)ccc1[N+](=O)[O-],58*,74,36*,64*,18µM*
CC(C)(C)[S@@](=O)N1Cc2cc(C(=O)NCCN3CCCCC3)nc(-c3cccc(-c4ccc(C#N)cc4)c3)c2[C@H]1CCO,4,nt,nt,nt,nt
CC=Cc1ccc2n(c1=O)C[C@H]1[C@H](CO)[C@@H](C(=O)NC3CCC3)[C@@H]2N1S(=O)(=O)c1cn(C)cn1 (mixture of isomers),+,nt,nt,nt,-2%[38 µM]
CCn1c(=NC(=O)CS(=O)(=O)c2ccc(F)cc2)sc2cccc(OC)c21,3,12,0,39,nt
O=C(Cn1ccccc1=S)c1ccc(Cl)c(Cl)c1,nt,30,0,-6,nt
COc1cc(-c2ccccc2)nc2ccccc12,-6,-2,0,-20,nt

# Source: PubChem (Broad Institute)
